Reference: ChEMBL document CHEMBL2396654, “Discovery, synthetic methodology, and biological evaluation for antiphotoaging activity of bicyclic[1,2,3]triazoles: in vitro and in vivo studies” (2013)
Active and inactive are the calls of the source. The calls are words filed in the database; no cut-off is given here.

Columns and labels:
[1] = Antiphotoaging activity in HDF assessed as protection against 6 J/cm'2 UVA-induced reduction of cell survival at 5 uM treated 4 hrs before UVA irradiation measured after 24 hrs by MTT assay relative to control; type: functional; conditions: Homo sapiens, light or radiation study, read-out: Survival
Summary of the method: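 Normal human dermal fibroblasts (passages 5–10) seeded at 10 000 cells/well, grown overnight, exposed to compound at 5 μM for 4 h, then rinsed and irradiated in PBS with 6 J/cm2 UVA (365 nm lamp, 4.762 mW/cm2), after which medium was restored. After 24 h, MTT added for 2 h at 37 °C; formazan dissolved in DMSO, OD 540 nm. Reported as mean ± SD; three independent experiments, triplicate.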

HDF [2] = assay: Antiphotoaging activity in HDF assessed as reduction of 6 J/cm'2 UVA-induced ROS production treated 4 hrs before UVA irradiation using DCFH-DA staining by flow cytometry; type: functional; conditions: Homo sapiens
Summary of the method: (§1)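 Fibroblasts treated 4 h at 5 μM or at various concentrations, then exposed to 6 J/cm2 UVA in PBS (365 nm peak) or sham-irradiated. Loaded with DCFH-DA 10 μM for 30 min at 37 °C. DCF fluorescence read by flow cytometry on FL-1. Three independent experiments.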

HDF [3] = assay: Effect on COL1alpha1 mRNA expression in HDF by quantitative RT-PCR analysis; type: functional; conditions: Homo sapiens
Summary of the method: (§2)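 Fibroblasts treated with compound alone, UVA alone, or both. Total RNA extracted with Trizol; 2 μg reverse-transcribed. SYBR Green real-time qPCR with 0.3 μM each primer and 100 ng cDNA. GAPDH listed among the amplified genes.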

HDF [4] = assay: Effect on ROS production in HDF at 5 uM after 4 hrs using DCFH-DA staining by flow cytometry; type: functional; conditions: Homo sapiens; summary of the method: as §1
HDF [5] = assay: Antiphotoaging activity in HDF assessed as reduction of 6 J/cm'2 UVA-induced senescence-associated-beta-gal positive cells treated 4 hrs before UVA irradiation using 5-bromo-4-chloro-3-indoyl-beta-galactoside staining by microscopic analysis; type: functional; conditions: Homo sapiens
HDF [6] = assay: Antiphotoaging activity in HDF assessed as protection against 6 J/cm'2 UVA-induced reduction of elastin mRNA expression treated 4 hrs before UVA irradiation by quantitative RT-PCR analysis; type: functional; conditions: Homo sapiens; summary of the method: as §2
HDF [7] = assay: Effect on fibronectin mRNA expression in HDF by quantitative RT-PCR analysis; type: functional; conditions: Homo sapiens; summary of the method: as §2
HDF [8] = assay: Effect on elastin mRNA expression in HDF by quantitative RT-PCR analysis; type: functional; conditions: Homo sapiens; summary of the method: as §2
HDF [9] = assay: Antiphotoaging activity in HDF assessed as protection against 6 J/cm'2 UVA-induced reduction of cell proliferation treated 2 to 4 hrs before UVA irradiation measured after 24 hrs by MTT assay; type: functional; conditions: Homo sapiens
Summary of the method: (§3)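 Fibroblasts seeded at 10 000 cells/well and left overnight. Pretreated with 0, 1, 2.5 or 5 μM for 2 or 4 h, then given 6 J/cm2 UVA in PBS; medium added back. After 24 h, MTT 2 h at 37 °C, formazan dissolved in DMSO, OD read at 540 nm. Three independent experiments.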

HDF [10] = assay: Antiphotoaging activity in HDF assessed as protection against 6 J/cm'2 UVA-induced reduction of procollagen 1 type 1 mRNA expression treated 4 hrs before UVA irradiation by quantitative RT-PCR analysis; type: functional; conditions: Homo sapiens; summary of the method: as §2
HDF [11] = assay: Antiphotoaging activity in HDF assessed as protection against 6 J/cm'2 UVA-induced increase of MMP-1 mRNA expression treated 4 hrs before UVA irradiation by quantitative RT-PCR analysis; type: functional; conditions: Homo sapiens; summary of the method: as §2
HDF [12] = assay: Antiphotoaging activity in HDF assessed as protection against 6 J/cm'2 UVA-induced reduction of TIMP-1 mRNA expression treated 4 hrs before UVA irradiation by quantitative RT-PCR analysis; type: functional; conditions: Homo sapiens; summary of the method: as §2
HDF [13] = assay: Effect on TIMP-1 mRNA expression in HDF by quantitative RT-PCR analysis; type: functional; conditions: Homo sapiens; summary of the method: as §2
HDF [14] = assay: Effect on MMP-1 mRNA expression in HDF by quantitative RT-PCR analysis; type: functional; conditions: Homo sapiens; summary of the method: as §2
HDF [15] = assay: Effect on procollagen 1 type 1 mRNA expression in HDF by quantitative RT-PCR analysis; type: functional; conditions: Homo sapiens; summary of the method: as §2
HDF [16] = assay: Antiphotoaging activity in HDF assessed as protection against 6 J/cm'2 UVA-induced reduction of COL1alpha1 mRNA expression treated 4 hrs before UVA irradiation by quantitative RT-PCR analysis; type: functional; conditions: Homo sapiens; summary of the method: as §2
HDF [17] = assay: Antiphotoaging activity in HDF assessed as protection against 6 J/cm'2 UVA-induced reduction of ATP level at 5 uM treated 4 hrs before UVA irradiation by bioluminescent assay; type: functional; conditions: Homo sapiens
Summary of the method: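 Fibroblasts exposed 4 h to compound at 5 μM, then irradiated with 6 J/cm2 UVA in PBS. Cells lysed at once and debris spun off. Supernatant ATP measured by luciferin–luciferase bioluminescence. Expressed as percent of unirradiated, untreated control. Three independent experiments.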

HDF [18] = assay: Antiphotoaging activity in HDF assessed as protection against 6 J/cm'2 UVA-induced reduction of fibronectin mRNA expression treated 4 hrs before UVA irradiation by quantitative RT-PCR analysis; type: functional; conditions: Homo sapiens; summary of the method: as §2
HDF [19] = assay: Antiphotoaging activity in HDF assessed as protection against 6 J/cm'2 UVA-induced reduction of cell proliferation at 1 to 5 uM measured after 24 hrs by irradiation by MTT assay; type: functional; conditions: Homo sapiens, TDE = time-dependent effect; summary of the method: as §3
HDF [20] = assay: Effect on senescence-associated-beta-gal expression in HDF using 5-bromo-4-chloro-3-indoyl-beta-galactoside staining by microscopic analysis; type: functional; conditions: Homo sapiens
Mus musculus = species on record: Mus musculus; assay: Antiphotoaging activity in ICR mouse assessed as reduction of 3 J/cm'2 UVA-induced epidermal hypertrophy at 0.5 gram per square in dorsal skin immediately after UVA irradiation 3 times a week for up to 12 weeks; type: functional, organism-based
Summary of the method: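 Female ICR mice, six weeks old, n = 4 per group, dorsal skin shaved. Given 3 J/cm2 UVA (4.762 mW/cm2), then 0.1% emulsion (Tefose 63 base) applied topically at 0.5 g per square right after irradiation. Done three times weekly for up to 12 weeks (total 108 J/cm2). Skin taken after final irradiation for histology.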

HDF [21] = assay: Antiphotoaging activity in HDF assessed as protection against 6 J/cm'2 UVA-induced increase of MMP-1 protein expression treated 4 hrs before UVA irradiation by Western blot analysis; type: functional; conditions: Homo sapiens
Summary of the method: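 Fibroblasts pretreated with 5 μM, then given 6 J/cm2 UVA. Lysed in ice-cold RIPA with protease and phosphatase inhibitors; protein measured by Bradford. Immunoblot with rabbit monoclonal anti-MMP-1, actin as loading control. HRP secondary, chemiluminescence detection, densitometry. Three independent experiments.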

HDF [22] = assay: Effect on mitochondrial membrane potential in HDF at 5 uM after 4 hrs using DiOC6 staining by flow cytometry; type: functional; conditions: Homo sapiens
Summary of the method: (§4)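 Normal fibroblasts (passages 5–10) pretreated 4 h at 5 μM or at various concentrations, then 6 J/cm2 UVA given in PBS (365 nm lamp, 4.762 mW/cm2) or sham-irradiated. Cells trypsinized, pelleted, stained with DiOC6 30 min at room temperature, washed, resuspended in PBS. Read at once by flow cytometry, FL-1 530/30 nm. Three independent experiments.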

HDF [23] = assay: Antiphotoaging activity in HDF assessed as increase of 6 J/cm'2 UVA-induced mitochondrial membrane potential treated 4 hrs before UVA irradiation using DiOC6 staining by flow cytometry; type: functional; conditions: Homo sapiens; summary of the method: as §4

Compound: O=[N+]([O-])c1ccc(-c2nnn3c2CCCC3)cc1
- viability at 5 µM [1]: 52%

Compound: COc1cccc(-c2nnn3c2CCC3)c1
- viability at 5 µM [1]: 58%

Compound: c1ccc(-c2nnn3c2CCCC3)cc1
- viability at 5 µM [1]: 57%

Compound: COc1cccc(C#Cc2nnn3c2CCCC3)c1
- viability at 5 µM [1]: 61.9%

Compound: Nc1ccccc1C#Cc1nnn2c1CCC2
- viability at 5 µM [1]: 71.2%

Compound: C(#Cc1nnn2c1CCC2)c1ccccc1
- viability at 5 µM [1]: 62.7%

Compound: COc1ccc(-c2nnn3c2CCC3)cc1
- viability at 5 µM [1]: 70.3%

Compound: O=[N+]([O-])c1cccc(C#Cc2nnn3c2CCC3)c1
- viability at 5 µM [1]: 88.2%

Compound: O=[N+]([O-])c1cccc(-c2nnn3c2CCC3)c1
- viability at 5 µM [1]: 52.8%

Compound: Fc1ccccc1C#Cc1nnn2c1CCC2
- viability at 5 µM [1]: 75.2%

Compound: COc1cccc(-c2nnn3c2CCCC3)c1
- viability at 5 µM [1]: 63.7%

Compound: Nc1ccccc1-c1nnn2c1CCCC2
- viability at 5 µM [1]: 61%

Compound: CCc1ccc(C#Cc2nnn3c2CCC3)cc1
- viability at 5 µM [1]: 80.7%

Compound: C(#Cc1nnn2c1CCCC2)c1ccccc1
- viability at 5 µM [1]: 68.7%

Compound: Fc1ccccc1C#Cc1nnn2c1CCCC2
- viability at 5 µM [1]: 78.9%

Compound: O=[N+]([O-])c1ccc(-c2nnn3c2CCC3)cc1
- viability at 5 µM [1]: 70%

Compound: O=[N+]([O-])c1cccc(-c2nnn3c2CCCC3)c1
- viability at 5 µM [1]: 62%

Compound: COc1cccc(C#Cc2nnn3c2CCC3)c1
- Activity (HDF [2]): Dose-dependent effect
- Activity (HDF [3]): inactive
- Activity (HDF [4]): inactive
- Activity (HDF [5]): Active
- Activity (HDF [6]): Active
- Activity (HDF [7]): inactive
- Activity (HDF [8]): inactive
- Activity (HDF [9]): Dose-dependent effect
- Activity (HDF [10]): Active
- Activity (HDF [11]): Active
- Activity (HDF [12]): Active
- Activity (HDF [13]): inactive
- Activity (HDF [14]): inactive
- Activity (HDF [15]): inactive
- Activity (HDF [16]): Active
- Activity (HDF [17]): Active
- Activity (HDF [18]): Active
- Activity (HDF [19]): tde
- Activity (HDF [20]): inactive
- Activity (Mus musculus): Active
- Activity (HDF [21]): Active
- viability at 5 µM [1]: 95.3%
- Activity (HDF [22]): inactive
- Activity (HDF [23]): Dose-dependent effect

Compound: CCc1ccc(C#Cc2nnn3c2CCCC3)cc1
- viability at 5 µM [1]: 55.7%

Compound: O=[N+]([O-])c1cccc(C#Cc2nnn3c2CCCC3)c1
- viability at 5 µM [1]: 71.3%

Compound: COc1ccc(C#Cc2nnn3c2CCCC3)cc1
- viability at 5 µM [1]: 73%

Compound: c1ccc(-c2nnn3c2CCC3)cc1
- viability at 5 µM [1]: 61.1%

Compound: COc1ccc(-c2nnn3c2CCCC3)cc1
- viability at 5 µM [1]: 54%

Compound: COc1ccc(C#Cc2nnn3c2CCC3)cc1
- viability at 5 µM [1]: 73.2%

Compound: O=[N+]([O-])c1ccc(C#Cc2nnn3c2CCC3)cc1
- viability at 5 µM [1]: 84.1%
